# In ChEMBL document CHEMBL4261531, “Synthesis of thioether andrographolide derivatives and their inhibitory effect against cancer cells” (Medchemcomm, 2017):
# pIC50: −log10 of the molar value.
# What was measured:
# MCF7 = assay: Growth inhibition of human MCF7 cells after 48 hrs by MTT assay; assay type: functional, cell-based; conditions: MCF7, 48 h
# PC-3 = assay: Growth inhibition of human PC3 cells after 48 hrs by MTT assay; assay type: functional, cell-based; conditions: PC-3, 48 h
# How it was run: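 PC-3 human prostate cancer cells exposed to compounds, with viability read by MTT assay; taxol served as the positive control.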
# A549 = assay: Growth inhibition of human A549 cells after 48 hrs by MTT assay; assay type: functional, cell-based; conditions: A549, 48 h
# Vero = assay: Cytotoxicity against African green monkey Vero cells at 100 uM after 48 hrs by MTT assay; assay type: cell-based; conditions: chlorocebus sabaeus
# MDA-MB-231 = assay: Growth inhibition of human MDA-MB-231 cells after 48 hrs by MTT assay; assay type: functional, cell-based; conditions: MDA-MB-231, 48 h
pIC50 (PC-3),SMILES,further results
5.05,C=C1CC[C@@H]2[C@]3(C)COC(C)(C)O[C@@H]3CC[C@@]2(C)[C@@H]1C/C=C1/C(=O)OC[C@H]1OC(=O)CCCSc1cccs1,pIC50 (MCF7): 6.15; pIC50 (A549): 4.60; Activity (Vero): Non-Toxic; pIC50 (MDA-MB-231): 5.00
5.05,C=C1CC[C@@H]2[C@]3(C)COC(C)(C)O[C@@H]3CC[C@@]2(C)[C@@H]1C/C=C1/C(=O)OC[C@H]1OC(=O)CCCSc1ccccn1,pIC50 (MCF7): 6.22; pIC50 (A549): 4.64; Activity (Vero): Non-Toxic; pIC50 (MDA-MB-231): 5.22
4.57,C=C1CC[C@@H]2[C@](C)(CO)[C@H](O)CC[C@@]2(C)[C@@H]1C/C=C1/C(=O)OC[C@H]1OC(=O)CSc1ccc(C)cc1,–
4.82,C=C1CC[C@@H]2[C@](C)(CO)[C@H](O)CC[C@@]2(C)[C@@H]1CC(Sc1cccs1)C1=CCOC1=O (some centres undefined),–
4.82,C=C1CC[C@@H]2[C@]3(C)COC(C)(C)O[C@@H]3CC[C@@]2(C)[C@@H]1C/C=C1/C(=O)OC[C@H]1OC(=O)CSc1cccs1,–
4.85,C=C1CC[C@@H]2[C@](C)(CO)[C@H](O)CC[C@@]2(C)[C@@H]1C/C=C1/C(=O)OC[C@H]1OC(=O)CSc1ccc(F)cc1,–
4.77,C=C1CC[C@@H]2[C@](C)(CO)[C@H](O)CC[C@@]2(C)[C@@H]1C/C=C1/C(=O)OC[C@H]1OC(=O)CSc1ccc([N+](=O)[O-])cc1,–
4.89,C=C1CC[C@@H]2[C@](C)(CO)[C@H](O)CC[C@@]2(C)[C@@H]1C/C=C1/C(=O)OCC1OC(=O)CSc1ccc(F)cc1 (some centres undefined),–
4.74,C=C1CC[C@@H]2[C@](C)(CO)[C@H](O)CC[C@@]2(C)[C@@H]1C/C=C1/C(=O)OC[C@H]1OC(=O)CSc1cccs1,–
4.80,"C=C1CC[C@@H]2[C@](C)(CO)[C@H](O)CC[C@@]2(C)C1C/C=C1/C(=O)OC[C@H]1OC(=O)CCCSc1cccs1 (single isomer, unassigned)",–
4.80,"C=C1CC[C@@H]2[C@](C)(CO)[C@H](O)CC[C@@]2(C)C1C/C=C1/C(=O)OC[C@H]1OC(=O)CCCSc1ccc(C)cc1 (single isomer, unassigned)",–
4.92,"C=C1CC[C@@H]2[C@](C)(CO)[C@H](O)CC[C@@]2(C)C1C/C=C1/C(=O)OC[C@H]1OC(=O)CCCSc1ccc(F)cc1 (single isomer, unassigned)",–
4.85,"C=C1CC[C@@H]2[C@](C)(CO)[C@H](O)CC[C@@]2(C)C1C/C=C1/C(=O)OC[C@H]1OC(=O)CCCSc1ccccn1 (single isomer, unassigned)",–
4.72,"C=C1CC[C@@H]2[C@](C)(CO)[C@H](O)CC[C@@]2(C)C1C/C=C1/C(=O)OC[C@H]1OC(=O)CCCSc1ccc(OC)cc1 (single isomer, unassigned)",–
4.77,"C=C1CC[C@@H]2[C@](C)(CO)[C@H](O)CC[C@@]2(C)C1C/C=C1/C(=O)OC[C@H]1OC(=O)CCCSc1ccc([N+](=O)[O-])cc1 (single isomer, unassigned)",–
4.52,C=C1CC[C@@H]2[C@](C)(CO)[C@H](O)CC[C@@]2(C)[C@@H]1C/C=C1/C(=O)OC[C@H]1O [ANDROGRAPHOLIDE],–

# Second part, the molecule before the results:
SMILES,pIC50 (PC-3),further results
C=C1CC[C@@H]2[C@](C)(CO)[C@H](O)CC[C@@]2(C)[C@@H]1CC(Sc1ccc(C)cc1)C1=CCOC1=O (some centres undefined),4.54,–
C=C1CC[C@@H]2[C@]3(C)COC(C)(C)O[C@@H]3CC[C@@]2(C)[C@@H]1C[C@@H](Sc1cccs1)C1=CCOC1=O,4.70,–
C=C1CC[C@@H]2[C@]3(C)COC(C)(C)O[C@@H]3CC[C@@]2(C)[C@@H]1C/C=C1/C(=O)OC[C@H]1OC(=O)CCCSc1ccc(C)cc1,4.85,–
C=C1CC[C@@H]2[C@]3(C)COC(C)(C)O[C@@H]3CC[C@@]2(C)[C@@H]1CC(Sc1ccccc1)C1=CCOC1=O (some centres undefined),4.92,–
C=C1CC[C@@H]2[C@]3(C)COC(C)(C)O[C@@H]3CC[C@@]2(C)[C@@H]1CC(Sc1ncccn1)C1=CCOC1=O (some centres undefined),5.15,pIC50 (MCF7): 5.15; pIC50 (A549): 4.70; Activity (Vero): Non-Toxic; pIC50 (MDA-MB-231): 5.05
C=C1CC[C@@H]2[C@](C)(CO)[C@H](O)CC[C@@]2(C)[C@@H]1CC(Sc1ccc([N+](=O)[O-])cc1)C1=CCOC1=O (some centres undefined),4.77,–
C=C1CC[C@@H]2[C@]3(C)COC(C)(C)O[C@@H]3CC[C@@]2(C)[C@@H]1C/C=C1/C(=O)OC[C@H]1OC(=O)CCCSc1ccc(F)cc1,4.89,–
C=C1CC[C@@H]2[C@](C)(CO)[C@H](O)CC[C@@]2(C)[C@@H]1CC(Sc1nccs1)C1=CCOC1=O (some centres undefined),4.85,–
C=C1CC[C@@H]2[C@]3(C)COC(C)(C)O[C@@H]3CC[C@@]2(C)[C@@H]1C/C=C1/C(=O)OC[C@H]1OC(=O)CCCSc1ccc(OC)cc1,4.74,–
C=C1CC[C@@H]2[C@]3(C)COC(C)(C)O[C@@H]3CC[C@@]2(C)[C@@H]1CC(Sc1ccc(F)cc1)C1=CCOC1=O (some centres undefined),4.89,–
C=C1CC[C@@H]2[C@]3(C)COC(C)(C)O[C@@H]3CC[C@@]2(C)[C@@H]1CC(Sc1ccc(C)cc1)C1=CCOC1=O (some centres undefined),4.64,–
C=C1CC[C@@H]2[C@](C)(CO)[C@H](O)CC[C@@]2(C)[C@@H]1CC(Sc1ncccn1)C1=CCOC1=O (some centres undefined),5.15,pIC50 (MCF7): 4.64; pIC50 (A549): 5.05; Activity (Vero): Non-Toxic; pIC50 (MDA-MB-231): 4.80
C=C1CC[C@@H]2[C@]3(C)COC(C)(C)O[C@@H]3CC[C@@]2(C)[C@@H]1C/C=C1/C(=O)OC[C@H]1OC(=O)CSc1ccc(C)cc1,4.96,–
C=C1CC[C@@H]2[C@]3(C)COC(C)(C)O[C@@H]3CC[C@@]2(C)[C@@H]1C[C@H](Sc1cccs1)C1=CCOC1=O,5.05,pIC50 (MCF7): 5.30; pIC50 (A549): 4.70; Activity (Vero): Non-Toxic; pIC50 (MDA-MB-231): 5.10
C=C1CC[C@@H]2[C@]3(C)COC(C)(C)O[C@@H]3CC[C@@]2(C)[C@@H]1CC(Sc1ccc([N+](=O)[O-])cc1)C1=CCOC1=O (some centres undefined),4.92,–
C=C1CC[C@@H]2[C@](C)(CO)[C@H](O)CC[C@@]2(C)[C@@H]1CC(Sc1ccccc1)C1=CCOC1=O (some centres undefined),4.85,–
C=C1CC[C@@H]2[C@]3(C)COC(C)(C)O[C@@H]3CC[C@@]2(C)[C@@H]1CC(Sc1nccs1)C1=CCOC1=O (some centres undefined),5.00,pIC50 (MCF7): 5.52; pIC50 (A549): 4.51; Activity (Vero): Non-Toxic; pIC50 (MDA-MB-231): 4.92
C=C1CC[C@@H]2[C@](C)(CO)[C@H](O)CC[C@@]2(C)[C@@H]1CC(Sc1ccc(OC)cc1)C1=CCOC1=O (some centres undefined),4.82,–
C=C1CC[C@@H]2[C@]3(C)COC(C)(C)O[C@@H]3CC[C@@]2(C)[C@@H]1C/C=C1/C(=O)OC[C@H]1OC(=O)CCCSc1ccc([N+](=O)[O-])cc1,4.77,–
C=C1CC[C@@H]2[C@]3(C)COC(C)(C)O[C@@H]3CC[C@@]2(C)[C@@H]1CC(Sc1ccc(OC)cc1)C1=CCOC1=O (some centres undefined),4.77,–
C=C1CC[C@@H]2[C@](C)(CO)[C@H](O)CC[C@@]2(C)[C@@H]1CC(Sc1ccc(F)cc1)C1=CCOC1=O (some centres undefined),4.80,–
C=C1CC[C@@H]2[C@](C)(CO)[C@H](O)CC[C@@]2(C)[C@@H]1CC(Sc1ccccn1)C1=CCOC1=O (some centres undefined),4.74,–
C=C1CC[C@@H]2[C@]3(C)COC(C)(C)O[C@@H]3CC[C@@]2(C)[C@@H]1C/C=C1/C(=O)OC[C@H]1OC(=O)CSc1ccc([N+](=O)[O-])cc1,5.05,pIC50 (MCF7): 5.00; pIC50 (A549): 4.96; Activity (Vero): Non-Toxic; pIC50 (MDA-MB-231): 4.72
C=C1CC[C@@H]2[C@]3(C)COC(C)(C)O[C@@H]3CC[C@@]2(C)[C@@H]1CC(Sc1ccccn1)C1=CCOC1=O (some centres undefined),4.85,–
CC(=O)O[C@H]1C(=O)[C@@]2(C)[C@H]([C@H](OC(=O)c3ccccc3)[C@]3(O)C[C@H](OC(=O)[C@H](O)[C@@H](NC(=O)c4ccccc4)c4ccccc4)C(C)=C1C3(C)C)[C@]1(OC(C)=O)CO[C@@H]1C[C@@H]2O [PACLITAXEL],5.15,–
